RAD54 inh = inhibitors of human RAD54 branch migration, primary screen, biochemical, fluorescence, single point. DNA repair and recombination protein RAD54-like (Homo sapiens), Q92698. 360,000 tested, 0.14% active. inhibition, % at 10.4 µM. RAD54 Holliday junction branch migration, FAM/BHQ fluorescence;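 active = mean normalized replicate activity at least 40 and at least half of replicates scoring 40 or more; inconclusive = only one of the two criteria met; inactive = mean below 40 and under half of replicates reaching 40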;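 also: inhibitors cause a drop in the FAM fluorescence signal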
rRNA inh HTS = reduced GFP signal of wild-type E. coli, primary screen, bacterial rRNA inhibitor project, GFP/RFP fluorescence, OD600, single point | GFP signal change (wild-type ribosome), % (no concentration beside the values) | AID 720706, 2013 | 350,000 tested, 1.6% active | E. coli WT GFP vs humanized-ribosome RFP mutants, 24 h; hits give low values; DMSO median 0, no signal -100;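 active = significant combined selectivity score with lowered wild-type GFP, culture density cut under 30%, mutant RFP and density less affected; inactive = any of these conditions unmet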
RAD52 anneal inh = RAD52 DNA annealing inhibitors, primary screen, biochemical, FRET, single point, set 2. DNA repair protein RAD52 homolog (Homo sapiens), P43351. AID 651710, 2012. recombinant RAD52 DNA annealing, FRET fluorescence. inhibition, % at 18.7 µM. 360,000 tested, 0.46% active;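 active = every replicate showing at least 50% inhibition; inconclusive = mean inhibition at least 50% but not in every replicate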
AF4-AF9 inh = inhibitors of AF4 peptide binding to AF9, primary screen, biochemical, AlphaScreen, biotin-AF4 peptide, FLAG-AF9, single point; 350,000 tested, 0.47% active; inhibition, % at 10 µM;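 active = every replicate reaching a set inhibition limit, whatever the replicate mean, cut at about 25% in these data; inconclusive = mean inhibition reaches that limit but some replicates miss it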
GSIS activator = GLuc luminescence reporter in INS-1E cells, primary screen for activators of glucose-dependent secretion of insulin. INS-1E GLuc reporter insulin secretion, 2-3 h. activation, % at 16.6 µM. 370,000 tested, 0.61% active. AID 743287, 2014;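 active = lowest replicate activation of at least 40%, so every replicate reaches that level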
E-sel inducer = E-selectin induction in HUVECs, primary screen, imaging, HUVEC, immunofluorescence imaging, single point; 260,000 tested, 0.37% active; AID 686992, 2013; P16581; normalized: neutral wells 0, TNF-alpha wells 100; activation, % at 7.58 µM;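 active = mean E-selectin-positive cell signal at least 10% of the positive control, reached in at least 60% of replicates, without over 20% cell loss; inconclusive = no rule given, readout overlaps actives, possibly toxicity-flagged; inactive = the rest, including those meeting only one limit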
Target sequence (P16581 whole entry, looked up): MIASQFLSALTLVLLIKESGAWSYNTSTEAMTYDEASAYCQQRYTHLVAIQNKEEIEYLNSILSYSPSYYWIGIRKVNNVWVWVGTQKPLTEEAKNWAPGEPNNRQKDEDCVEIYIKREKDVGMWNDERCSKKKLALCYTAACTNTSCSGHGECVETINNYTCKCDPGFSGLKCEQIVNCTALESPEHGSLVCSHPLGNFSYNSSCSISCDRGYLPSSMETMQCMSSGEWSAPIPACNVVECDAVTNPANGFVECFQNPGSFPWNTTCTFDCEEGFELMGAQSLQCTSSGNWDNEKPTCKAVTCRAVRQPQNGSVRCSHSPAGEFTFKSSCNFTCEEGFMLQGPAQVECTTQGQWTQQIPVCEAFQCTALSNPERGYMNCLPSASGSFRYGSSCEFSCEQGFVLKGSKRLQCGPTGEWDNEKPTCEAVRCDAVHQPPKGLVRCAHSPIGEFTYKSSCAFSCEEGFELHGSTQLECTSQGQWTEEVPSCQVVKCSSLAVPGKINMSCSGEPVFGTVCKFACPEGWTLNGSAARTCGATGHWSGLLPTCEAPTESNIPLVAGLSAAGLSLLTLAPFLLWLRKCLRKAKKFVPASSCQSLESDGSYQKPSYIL
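Material: HUVEC primary endothelial cells; Amount: 3,000 cells per well; Dosing: single concentration; Medium: EGM-2 growth medium on 0.1% gelatin-coated wells; Read-out basis: percent E-selectin-positive cells; Signal: immunofluorescence imaging; Control set: TNF-alpha, DMSO.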
Large screens that a line does not name were inactive. Rows were chosen to be rich in hits. Some 2.6% of all compounds tested hit in one or more screens of this group.

CCOC(=O)c1c(NC(=O)CSc2nnc(-c3ccccc3)n2CC)sc(C(C)=O)c1C	rRNA inh HTS -37 (no result: AF4-AF9 inh, E-sel inducer)
CSc1ncccc1C(=O)OCc1ccc([N+](=O)[O-])cc1	none
O=C(Cc1c(O)c2ccccc2oc1=O)c1ccc(F)cc1	AF4-AF9 inh 47.4 (no result: E-sel inducer)
COc1ccc2c3c([nH]c2c1)[C@H](CO)N(C(=O)Nc1ccc(F)cc1)CC31CN(Cc2nccs2)C1	none (no result: RAD54 inh)
C[C@H]1CN([C@@H](C)CO)C(=O)c2cc(C#CCN(C)C)cnc2O[C@@H]1CN(C)C(=O)CN1CCOCC1	none
COC(=O)C[C@H]1CC[C@H]2[C@@H](COc3ccc(NS(C)(=O)=O)cc3C(=O)N2C)O1	none (no result: RAD54 inh)
CCNC[C@H]1[C@H](c2ccc(C3=CCCCC3)cc2)[C@@H](CO)N1C(=O)NC(C)C	none
CCCNC(=O)[C@@H]1[C@@H](CO)[C@@H]2Cn3c(ccc(-c4cccc(F)c4)c3=O)[C@@H]2N1C(=O)CC	none
CO[C@@H]1CN(C)C(=O)c2cc(NC(C)=O)ccc2OC[C@@H](C)N(C(=O)c2cnccn2)C[C@H]1C	none
Cc1noc(C)c1S(=O)(=O)Nc1ccc2c(c1)C(=O)N([C@@H](C)CO)C[C@@H](C)[C@H](CN(C)Cc1ccncc1)O2	none
CCOc1ccc(NC(=O)CN(C)C(=O)c2sc3ccccc3c2Cl)cc1OCC	rRNA inh HTS -29.4
C[C@H](CO)N1C[C@H](C)[C@@H](CN(C)S(=O)(=O)c2ccc(Cl)cc2)OCCCC[C@H](C)Oc2ccc(NS(=O)(=O)c3cn(C)cn3)cc2C1=O	none
CCCN(CC(=O)Nc1ccc(Cl)cc1Cl)Cc1cc(=O)n2ccsc2n1	rRNA inh HTS -46
C[C@H](CO)N1C[C@H](C)[C@H](CN(C)C(=O)Nc2cccc3ccccc23)Oc2ccc(NC(=O)CCC(F)(F)F)cc2C1=O	none
CC(C)(C)c1cc(NCCCn2ccnc2)n2ncc(-c3ccccc3)c2n1	rRNA inh HTS -49.5, AF4-AF9 inh inconclusive
N#C[C@@H]1[C@@H](c2ccccc2-c2ccccc2)[C@@H](CO)N1C(=O)NC1CCCCC1	none (no result: RAD54 inh)
CN(C)c1ccc(CNc2nc(-c3ccccc3)nn2S(C)(=O)=O)cc1	rRNA inh HTS -23 (no result: E-sel inducer)
COc1cccc(CNC(=O)c2cc3c(cc2Cl)N2CCCCCC2=NS3(=O)=O)c1	E-sel inducer 100 (no result: RAD54 inh)
COCC(=O)N(C)C[C@@H]1Oc2ncc(C3=CCCCC3)cc2C(=O)N([C@H](C)CO)C[C@H]1C	none
CN1C(=O)c2cc(NS(C)(=O)=O)ccc2OC[C@H]2O[C@@H](CC(=O)NCc3ccc(-c4ccccc4)cc3)CC[C@H]21	none
Cc1cccc2c1NC1(CCCC1)CC2C (centres undefined)	E-sel inducer 188
O=C1NC(=S)SC1=Cc1ccc2c(c1)OCO2	none
CC(C)Nc1nc(NCCN2CCCC2)c2sc(-c3ccccc3)cc2n1	RAD52 anneal inh 76
CCN=C1S/C(=C\c2ccc(O)c(OCC)c2)C(=O)N1CC	GSIS activator 57 (no result: RAD54 inh)
CCC(=O)Nc1ccc2c(c1)OC[C@H](C)N(CC1CCOCC1)C[C@H](C)[C@H](OC)CN(C)C2=O	none
C[C@H](CO)N1C[C@H](C)[C@@H](CN(C)C(=O)CC2CC2)Oc2cc(C#CC(C)(C)O)ccc2S1(=O)=O	GSIS activator 44
Cc1ccc(CN(CC(O)COc2cccc3[nH]cc(C)c23)C(C)(C)C)cc1 (centres undefined)	AF4-AF9 inh 29 (no result: E-sel inducer)
CO[C@H]1CN(C)C(=O)c2ccc(NC(=O)c3cnccn3)cc2OC[C@H](C)N(C(=O)C2CC2)C[C@@H]1C	none
CC(=O)n1nc(-c2ccccc2)nc1NCc1ccc(N(C)C)cc1	rRNA inh HTS -25
NS(=O)(=O)c1ccc(NC(=O)CCC(=O)N2CCOCC2)cc1	E-sel inducer 34.2
Nc1nn2c(-c3ccccc3)cc(=O)[nH]c2c1N=Nc1ccc(O)cc1	none (no result: E-sel inducer)
NC(=O)CSc1nnc(SCc2ccc(F)cc2)s1	E-sel inducer 27
C[C@@H]1CN([C@H](C)CO)S(=O)(=O)c2ccc(C#Cc3ccc(F)cc3)cc2O[C@H]1CN(C)C(=O)CN(C)C	RAD52 anneal inh 61.3
C[C@@H]1CN([C@H](C)CO)S(=O)(=O)c2ccc(C#CCN(C)C)cc2O[C@H]1CN(C)C(=O)C1CCC1	none
Cc1ccc(C(C)C)c(OCCNCCc2ccccc2)c1	GSIS activator 137 (no result: E-sel inducer)
O=C(C[C@H]1CC[C@H]2[C@@H](COC[C@H](O)CN2S(=O)(=O)c2ccc(Cl)cc2)O1)N[C@H]1CCN(Cc2ccccc2)C1	none
C[C@@H]1CN([C@@H](C)CO)S(=O)(=O)c2ccc(C#Cc3ccc(F)cc3)cc2O[C@@H]1CN(C)C(=O)CN(C)C	none
O=C(Nc1nc(-c2ccccc2)ns1)c1cccs1	rRNA inh HTS -37.5 (no result: E-sel inducer)
CCOc1ccc(CCNC(=O)COC(=O)c2cccnc2Cl)cc1OCC	none (no result: E-sel inducer)
COc1ccccc1C(CC(=O)Nc1ccc(Cl)cc1)c1ccc(OC(C)C)cc1 (centres undefined)	none (no result: RAD54 inh, rRNA inh HTS, RAD52 anneal inh, AF4-AF9 inh, E-sel inducer)
N#CC1=C(N)Oc2cc(N)ccc2C1c1ccccc1Cl (centres undefined)	none (no result: E-sel inducer)
CN(C)CC(=O)N1CCCCN2[C@H](C1)[C@@H](c1ccc(/C=C/c3ccccc3)cc1)[C@@H]2CO	RAD52 anneal inh 58.1
C[C@H]1CN([C@@H](C)CO)S(=O)(=O)c2ccc(C#Cc3ccc(F)cc3)cc2O[C@H]1CN(C)C(=O)CN(C)C	RAD52 anneal inh 71.0
COc1ccc(N/N=C(\C#N)C(=O)NCCc2ccc(OC)c(OC)c2)cc1	rRNA inh HTS -38.5 (no result: RAD54 inh, AF4-AF9 inh)
CCCC(=O)Nc1ccc2c(c1)C(=O)N(C)C[C@@H](OC)[C@H](C)CN(CCc1ccccc1)[C@H](C)CO2	none
C[C@@H]1CN([C@@H](C)CO)C(=O)c2cc(NC(=O)c3ccncc3)ccc2O[C@@H](C)CCCCO[C@@H]1CN(C)Cc1ccncc1	none
CCOC(=O)N1CCC(N2Cc3cccc(C(=O)Nc4ccc(N(CC)CC)cc4C)c3C2=O)CC1	AF4-AF9 inh 43 (no result: E-sel inducer)
O=C(Nc1ccc(NC(=O)c2cccs2)cc1)c1cccs1	none (no result: E-sel inducer)
O=C1C=C(/C=C/c2ccccc2)C[C@@H](c2ccc(F)cc2)C1	none
Nc1nc(N)nc(-c2cccc([N+](=O)[O-])c2)n1	GSIS activator 59.7
COc1ccc(/C=N/Nc2cc(C)nc3ccc(Br)cc23)cc1	RAD54 inh 118.6
O=C(NC1CCCC1)N1CCCCN2[C@@H](CO)[C@@H](c3ccc(/C=C/c4ccccc4)cc3)[C@@H]2C1	AF4-AF9 inh 27.9
Cc1nc(-c2ccccc2)cc(-c2ccccc2)n1	none (no result: AF4-AF9 inh)
Oc1ccc(CN2CCCCC2)c2cccnc12	AF4-AF9 inh inconclusive (no result: E-sel inducer)
C/C=C/c1ccc([C@@H]2[C@H]3CN(C(=O)CN(C)C)CCCCN3[C@H]2CO)cc1	none (no result: RAD54 inh, RAD52 anneal inh, AF4-AF9 inh, E-sel inducer)

High-throughput results: PubChem, Broad Institute
